Values belong to the molecule of their own block, whether it stands above or below them. Activity calls are given as the source filed them. The rule behind the calls is not given here.
Tests used:
Rattus norvegicus [1] = species on record: Rattus norvegicus; assay: Thyromimetic activity (induction of GPDH) in rat heart expressed as percentage of ratio of the ED50 for T3 to that of the test compound; LM= Low maximum response; type: functional, organism-based; conditions: filed as partial agonist
Method in brief: (§1)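 Hypothyroid rats received a single intramuscular injection in 0.15 M NaCl/0.01 M NaOH vehicle (1 mL/kg), up to 50 mg/kg. Mitochondrial GPDH activity was measured in the organ 48 h later. Dose-response curves were fitted to a hyperbola by nonlinear fitting to give ED50, and rel ED50 = (ED50 T3 / ED50 compound) × 100. Where the maximum was below T3's, the percent of maximal response at 50 mg/kg was calculated.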

[2] = target: T1, Thyroid hormone receptor beta (Rattus norvegicus) (UniProt P18113); assay: Thyromimetic activity (induction of GPDH) in rat heart expressed as percentage of ratio of the ED50 for T3; F= Full agonist; type: functional, tissue-based; conditions: filed as agonist; method in brief: as §1
T1 sequence (whole entry): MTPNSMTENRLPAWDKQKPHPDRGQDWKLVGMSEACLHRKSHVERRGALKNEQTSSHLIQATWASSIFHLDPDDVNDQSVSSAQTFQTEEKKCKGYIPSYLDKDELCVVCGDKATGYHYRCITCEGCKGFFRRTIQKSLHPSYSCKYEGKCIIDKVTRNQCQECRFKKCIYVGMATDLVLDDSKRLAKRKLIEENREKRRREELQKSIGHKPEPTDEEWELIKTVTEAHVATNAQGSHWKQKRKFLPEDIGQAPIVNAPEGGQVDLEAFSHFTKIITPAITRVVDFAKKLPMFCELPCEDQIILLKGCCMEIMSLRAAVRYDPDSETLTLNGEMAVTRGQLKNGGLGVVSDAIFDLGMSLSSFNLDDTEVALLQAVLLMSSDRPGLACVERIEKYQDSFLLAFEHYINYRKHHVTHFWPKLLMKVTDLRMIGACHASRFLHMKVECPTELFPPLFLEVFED

[3] = target: T1, Thyroid hormone receptor beta (Rattus norvegicus); assay: Thyromimetic activity (induction of GPDH) in rat liver expressed as percentage of ratio of the ED50 for T3; F= Full agonist; type: functional; conditions: filed as agonist; method in brief: as §1
[4] = pKa for compound was evaluated; type: physicochemical
Rattus norvegicus [5] = species on record: Rattus norvegicus; assay: Thyromimetic activity (induction of GPDH) in rat liver expressed as percentage of ratio of the ED50 for T3 to that of the test compound; I= Inactive; type: functional, organism-based; method in brief: as §1
[6] = target: T1, Thyroid hormone receptor beta (Rattus norvegicus); assay: Thyromimetic activity (induction of GPDH) in rat heart expressed as percentage of ratio of the ED50 for T3; I= Inactive; type: functional, tissue-based; method in brief: as §1
Rattus norvegicus [7] = species on record: Rattus norvegicus; assay: Thyromimetic activity (induction of GPDH) in rat heart expressed as percentage of ratio of the ED50 for T3 to that of the test compound; Full agonist; type: functional, organism-based; conditions: filed as agonist; method in brief: as §1
Rattus norvegicus [8] = species on record: Rattus norvegicus; assay: Thyromimetic activity (induction of GPDH) in rat liver expressed as percentage of ratio of the ED50 for T3 to that of the test compound; Full agonist; type: functional, organism-based; conditions: filed as agonist; method in brief: as §1
Rattus norvegicus [9] = assay: Relative in vivo thyromimetic potency (GPDH induction) in rat heart, expressed as percent ratio of ED50 for T3 to that of compound; F= Full agonist; conditions: filed as agonist

Structure (SMILES): NC(Cc1cc(I)c(Oc2ccc(O)c(CCCCO)c2)c(I)c1)C(=O)O (stereo unspecified)
- Relative ED50 (Rattus norvegicus [1]): Partial agonist

Structure (SMILES): CCCCOCc1cc(Oc2c(I)cc(CC(N)C(=O)O)cc2I)ccc1O (stereo unspecified)
- Relative ED50 [2]: Agonist
- Relative ED50 [3]: Agonist

Structure (SMILES): NC(Cc1cc(I)c(Oc2ccc(O)c(CO)c2)c(I)c1)C(=O)O (stereo unspecified)
- pKa [4]: 9.92

Structure (SMILES): CC(=O)c1cc(Oc2c(I)cc(CC(N)C(=O)O)cc2I)ccc1O (stereo unspecified)
- pKa [4]: 10.1

Structure (SMILES): CCC(=O)NCCc1cc(Oc2c(I)cc(CC(N)C(=O)O)cc2I)ccc1O (stereo unspecified)
- Relative ED50 [6]: inactive

Structure (SMILES): NC(Cc1cc(I)c(Oc2ccc(O)c([N+](=O)[O-])c2)c(I)c1)C(=O)O (stereo unspecified)
- pKa [4]: 7.23
- Relative ED50 [2]: Agonist

Structure (SMILES): N[C@@H](Cc1cc(I)c(Oc2ccc(O)cc2)c(I)c1)C(=O)O
- pKa [4]: 9.99

Structure (SMILES): NC(Cc1cc(I)c(Oc2ccc(O)c(C=O)c2)c(I)c1)C(=O)O (stereo unspecified)
- pKa [4]: 8.37
- Relative ED50 (Rattus norvegicus [7]): Agonist

Structure (SMILES): NC(Cc1cc(I)c(Oc2ccc(O)c(CC3CCCCC3)c2)c(I)c1)C(=O)O (stereo unspecified)
- Relative ED50 [2]: Agonist
- Relative ED50 [3]: Agonist

Structure (SMILES): CC(C)c1cc(Oc2c(I)cc(CC(N)C(=O)O)cc2I)ccc1O (stereo unspecified)
- pKa [4]: 10.5

Structure (SMILES): CC(C)(C)c1cc(Oc2c(I)cc(CC(N)C(=O)O)cc2I)ccc1O (stereo unspecified)
- pKa [4]: 10.6

Structure (SMILES): CCC(=O)c1cc(Oc2c(I)cc(CC(N)C(=O)O)cc2I)ccc1O (stereo unspecified)
- Relative ED50 (Rattus norvegicus [8]): Agonist

Structure (SMILES): NC(Cc1cc(I)c(Oc2ccc(O)c(O)c2)c(I)c1)C(=O)O (stereo unspecified)
- pKa [4]: 9.34

Structure (SMILES): Cc1cc(Oc2c(I)cc(CC(N)C(=O)O)cc2I)ccc1O (stereo unspecified)
- pKa [4]: 10.3

Structure (SMILES): NC(Cc1cc(I)c(Oc2ccc(O)c(C3CCCCC3)c2)c(I)c1)C(=O)O (stereo unspecified)
- Relative ED50 [3]: Agonist

Structure (SMILES): NC(Cc1cc(I)c(Oc2ccc(O)c(-c3ccccc3)c2)c(I)c1)C(=O)O (stereo unspecified)
- pKa [4]: 10

Structure (SMILES): CCCCc1cc(Oc2c(I)cc(CC(N)C(=O)O)cc2I)ccc1O (stereo unspecified)
- Relative ED50 [2]: Agonist

Structure (SMILES): NCc1cc(Oc2c(I)cc(CC(N)C(=O)O)cc2I)ccc1O (stereo unspecified)
- Relative ED50 (Rattus norvegicus [5]): inactive
- Relative ED50 [6]: inactive

Structure (SMILES): CCOCCCc1cc(Oc2c(I)cc(CC(N)C(=O)O)cc2I)ccc1O (stereo unspecified)
- Relative ED50 [3]: Agonist

Structure (SMILES): NC(Cc1cc(I)c(Oc2ccc(O)c(F)c2)c(I)c1)C(=O)O (stereo unspecified)
- pKa [4]: 8.73
- Relative ED50 [3]: Agonist
- Relative ED50 (Rattus norvegicus [9]): Agonist

Structure (SMILES): CCCCSCc1cc(Oc2c(I)cc(CC(N)C(=O)O)cc2I)ccc1O (stereo unspecified)
- Relative ED50 [3]: Agonist

Second part, led by results:

- Relative ED50 [6]: inactive
Structure (SMILES): CCCC(=O)NCc1cc(Oc2c(I)cc(CC(N)C(=O)O)cc2I)ccc1O (stereo unspecified)
- Relative ED50 (Rattus norvegicus [5]): inactive

- Relative ED50 [2]: Agonist
- Relative ED50 [3]: Agonist
Structure (SMILES): CCC(C)c1cc(Oc2c(I)cc(CC(N)C(=O)O)cc2I)ccc1O (stereo unspecified)

- pKa [4]: 8.56
Structure (SMILES): NC(Cc1cc(I)c(Oc2ccc(O)c(Cl)c2)c(I)c1)C(=O)O (stereo unspecified)

- Relative ED50 [6]: inactive
Structure (SMILES): NC(Cc1cc(I)c(Oc2ccc(O)c(C(=O)O)c2)c(I)c1)C(=O)O (stereo unspecified)
- Relative ED50 (Rattus norvegicus [5]): inactive

- Relative ED50 [2]: Agonist
Structure (SMILES): COCCCCc1cc(Oc2c(I)cc(CC(N)C(=O)O)cc2I)ccc1O (stereo unspecified)

- pKa [4]: 8.45
Structure (SMILES): NC(Cc1cc(I)c(Oc2ccc(O)c(Br)c2)c(I)c1)C(=O)O (stereo unspecified)

- Relative ED50 [2]: Agonist
- Relative ED50 [3]: Agonist
Structure (SMILES): CC(C)Cc1cc(Oc2c(I)cc(CC(N)C(=O)O)cc2I)ccc1O (stereo unspecified)

- Relative ED50 [6]: inactive
Structure (SMILES): CC(=O)NCCCc1cc(Oc2c(I)cc(CC(N)C(=O)O)cc2I)ccc1O (stereo unspecified)

- pKa [4]: 10.1
Structure (SMILES): NC(Cc1cc(I)c(Oc2ccc(O)c(Cc3ccccc3)c2)c(I)c1)C(=O)O (stereo unspecified)

- Relative ED50 [6]: inactive
Structure (SMILES): NCCc1cc(Oc2c(I)cc(CC(N)C(=O)O)cc2I)ccc1O (stereo unspecified)

- pKa [4]: 9.85
- Relative ED50 [2]: Agonist
Structure (SMILES): COCc1cc(Oc2c(I)cc(CC(N)C(=O)O)cc2I)ccc1O (stereo unspecified)

- pKa [4]: 8.51
Structure (SMILES): N[C@@H](Cc1cc(I)c(Oc2ccc(O)c(I)c2)c(I)c1)C(=O)O [LIOTHYRONINE]

- pKa [4]: 10.3
Structure (SMILES): C=CCc1cc(Oc2c(I)cc(CC(N)C(=O)O)cc2I)ccc1O (stereo unspecified)
